Measurements collected from several papers.
RPS6KA3 C-terminal kinase domain: Ribosomal protein S6 kinase alpha-3, C-terminal kinase domain (RPS6KA3, Homo sapiens, UniProt P51812)
RPS6KA3 N-terminal kinase domain: Ribosomal protein S6 kinase alpha-3, N-terminal kinase domain (RPS6KA3, Homo sapiens, UniProt P51812)
RPS6KA3: Ribosomal protein S6 kinase alpha-3 (RPS6KA3, Homo sapiens, UniProt P51812)

| Compound | target | test | conditions | quantity | result |
| --- | --- | --- | --- | --- | --- |
| Cc1cc(O)c(-c2ccc([C@@H](C)CN(C)C)cc2)c2c1[nH]c(=O)c1sccc12 | RPS6KA3 C-terminal kinase domain | enzyme activity, inhibitor | 0.1 µM | inhibition | -17.5% |
| N#Cc1ccc(NC(=O)Nc2ccccc2)cc1 | RPS6KA3 N-terminal kinase domain | cell-free assay, competition with immobilised ligand | 25 µM | remaining binding | 90% |
| COc1ccc2[nH]c3c4[nH]c5ccc(OC)cc5c4c4c(c3c2c1)C(=O)NC4=O | RPS6KA3 N-terminal kinase domain | binding, competition with immobilised ligand | 1 µM | remaining binding | 21% |
| CC(C)S(=O)(=O)c1ccc2nccc(Nc3ccc4sc(C5CCCC5)nc4c3)c2c1 | RPS6KA3 | enzyme activity, inhibitor | 1 µM | activity vs control | 113% |
| C#Cc1cc(-c2cc(Nc3nc(N[C@@H](C)c4ccc(F)cn4)ncc3Cl)n[nH]2)ccc1C=O | RPS6KA3 | enzyme activity, inhibitor | 0.2 µM | inhibition | 39.8% |
| CN1CCN(C(=O)c2ccc(NC(=O)Nc3ccc(N(C)c4ccnc(Nc5ccc(CS(C)(=O)=O)cc5)n4)cc3)cc2)CC1 | RPS6KA3 C-terminal kinase domain | binding, competition with immobilised ligand | 1 µM | remaining binding | 86% |
| CCCCC(=O)Nc1ccc(-c2ccc3ncn(CCC)c(=O)c3c2)cn1 | RPS6KA3 C-terminal kinase domain | binding, competition with immobilised ligand | 0.5 µM | remaining binding | 99% |
| COc1ccc2oc(-c3ccc4nc(N)oc4c3)c/c(=N\c3ccccc3NC(=O)CCN)c2c1 | RPS6KA3 | binding | 1 µM | remaining binding | 98% |
